pIC50: −log10 of the molar value.
Columns and labels:
[1] = test system: Nucleic Acid; assay: Binding affinity to poly(dA-dT)n DNA assessed as increase in melting temperature at 0.3 mol compound per mole of DNA by spectrophotometry; type: nucleic-acid assay
In short: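 Thermal melting monitored by UV absorbance in 1 cm quartz cuvettes, heated at 0.5 °C/min under thermistor control. CAC 10 buffer: cacodylic acid 10 mM, EDTA 1 mM, NaCl 100 mM, pH 7.0. DNA concentration set from absorbance at 260 nm. Complex at 0.3 mol compound per mol DNA, with DNA alone as control. ΔTm taken from the peak of first-derivative (dA/dT) curves.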

[2] = Selectivity index, ratio of IC50 for rat L6 cells to IC50 for intracellular Leishmania donovani; type: toxicity, cell-based
[3] = test system: Mus musculus; assay: Toxicity in uninfected mouse assessed as induction of severe tremors at 10 mg/kg, ip measured 40 mins post dose; type: organism-based; parameters: dose 10 mg/kg, route intraperitoneal; settings: in vivo
[4] = test system: Mus musculus; assay: Toxicity in uninfected mouse assessed as induction of severe tremors at 30 mg/kg, ip measured 10 mins post dose; type: organism-based; parameters: dose 30 mg/kg, route intraperitoneal; settings: in vivo
[5] = test system: L6; assay: Cytotoxicity against rat L6 cells; type: cell-based
[6] = test system: Leishmania donovani; assay: Antileishmanial activity against intracellular Leishmania donovani; type: functional, organism-based
[7] = test system: Leishmania amazonensis; assay: Antileishmanial activity against intracellular Leishmania amazonensis; type: functional, organism-based

Compound	ΔTm [1] [°C]	Selectivity Index [2]	Activity [3]	Activity [4]	pIC50 [5]	pIC50 [6]	pIC50 [7]
Cl.Cl.N=C(Nc1ccc(-c2ccc(NC(=N)c3ccccn3)cc2)cc1)c1ccccn1	6	594	Toxic	Toxic	4.33	7.10	6.12
N=C(Nc1ccc(COCc2ccc(NC(=N)c3ccccn3)cc2)cc1)c1ccccn1	4				4.67		5.96
Cl.Cl.N=C(Nc1ccc(Oc2ccc(NC(=N)c3ccccn3)cc2)cc1)c1ccccn1	5.2	178		Toxic	5.30	7.55	6.17
N=C(Nc1ccc(Cc2ccc(NC(=N)c3ccccn3)cc2)cc1)c1ccccn1	2.1				4.03		< 5.00
CC(C)Oc1cc(NC(=N)c2ccccn2)ccc1-c1ccc(-c2ccc(NC(=N)c3ccccn3)cc2OC(C)C)o1	6				5.52		
N=C(Nc1ccc(NC(=N)c2ncccn2)cc1)c1ncccn1	0				< 3.68		
CC(C)Oc1cc(NC(=N)c2ccccn2)ccc1-c1ccc(NC(=N)c2ccccn2)cc1OC(C)C.Cl.Cl	0.1	916		Toxic	4.64	7.60	6.85
N=C(Nc1ccc(NC(=N)c2ccccn2)cc1)c1ccccn1	0				< 3.67		< 5.00
N=C(Nc1ccccn1)c1ccc(C(=N)Nc2ccccn2)cc1	0.5				< 3.69		5.29

— ChEMBL document CHEMBL2062466, “Synthesis, DNA binding and antileishmanial activity of low molecular weight bis-arylimidamides” (Eur J Med Chem, 2012)
